Laboratory results taken from ChEMBL document CHEMBL4364337, “The discovery and optimization of a series of 2-aminobenzoxazole derivatives as ChemR23 inhibitors” (Bioorg Med Chem, 2019).
The source made the active and inactive calls. No cut-off for these calls is given here.

Assays:
Chemerin-like receptor 1 [1] = molecular target: T1, Chemerin-like receptor 1 (Homo sapiens, UniProt Q99788); test: Inhibition of chemR23 in human CAL1 cells assessed as reduction in chemerin-induced intracellular calcium ion concentration preincubated for 45 mins followed by chemerin addition; type: functional, cell-based
T1 sequence (Q99788 whole entry): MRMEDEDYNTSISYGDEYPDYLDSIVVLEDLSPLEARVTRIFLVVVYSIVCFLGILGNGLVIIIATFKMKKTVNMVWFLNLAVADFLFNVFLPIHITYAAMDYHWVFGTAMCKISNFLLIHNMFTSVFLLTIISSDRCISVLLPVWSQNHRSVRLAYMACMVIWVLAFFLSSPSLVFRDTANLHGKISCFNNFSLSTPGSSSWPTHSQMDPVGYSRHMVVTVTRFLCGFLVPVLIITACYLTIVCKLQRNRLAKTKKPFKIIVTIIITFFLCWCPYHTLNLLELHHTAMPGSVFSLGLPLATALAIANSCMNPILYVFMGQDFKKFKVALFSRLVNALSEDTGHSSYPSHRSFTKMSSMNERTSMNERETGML
Summary of the method: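 CAL-1 cells, native human ChemR23, 1 × 10⁴/well in RPMI 1640 with 10 mM HEPES, Calcium-3 dye, amaranth 0.75 mg/mL final. Compounds at final 0–10 µM for 45 min at 37 °C, then human chemerin (final 50 ng/mL, 1% BSA buffer); intracellular Ca²⁺ read by kinetic fluorescence; mean of four measurements.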

[2] = molecular target: C-X-C chemokine receptor type 4 (Homo sapiens, UniProt P61073); test: Inhibition of CXCR4 expressed in human CAL1 cells assessed as reduction in SDF1alpha-induced intracellular calcium ion concentration preincubated for 45 mins followed by SDF1alpha addition; type: functional, cell-based
Summary of the method: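 CAL-1 cells (1 × 10⁴/well) loaded with Calcium-3 in RPMI1640, 10 mM HEPES, amaranth 0.75 mg/mL final. Compounds at final 0–10 µM for 45 min at 37 °C, then human SDF-1α (final 5 × 10^-3 µM, in buffer with 1% BSA); intracellular Ca²⁺ read by kinetic fluorescence.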

Chemerin-like receptor 1 [3] = molecular target: T1, Chemerin-like receptor 1; test: Agonist activity at chemR23 expressed in human CAL1 cells assessed as increase in intracellular calcium ion concentration; type: functional, cell-based
[4] = molecular target: T2, Chemerin-like receptor 1 (Homo sapiens) (UniProt Q99788); test: Induction of chemR23 internalization in human CAL1 cells at 10 uM incubated for 30 mins at 37 degC by flow cytometric analysis; type: cell-based
T2 sequence (whole entry): T1 sequence (Q99788 whole entry)
Summary of the method: (§1)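 CAL-1 cells in RPMI1640 with 10 mM HEPES, 4.5 × 10⁵ cells per tube, exposed to compounds at 37 °C or 4 °C for 30 min; chemerin 50 ng/mL as reference ligand. Washed with PBS containing 2% FBS, stained with anti-ChemR23 antibody; surface ChemR23 measured by flow cytometry, single determination (N = 1).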

[5] = molecular target: T2, Chemerin-like receptor 1 (Homo sapiens); test: Induction of chemR23 internalization in human CAL1 cells at 10 uM incubated for 30 mins at 4 degC by flow cytometric analysis; type: cell-based; summary of the method: as §1
[6] = molecular target: T2, Chemerin-like receptor 1 (Homo sapiens); test: Induction of chemR23 internalization in human CAL1 cells at 3 uM incubated for 30 mins at 37 degC by flow cytometric analysis; type: cell-based; summary of the method: as §1
[7] = molecular target: T2, Chemerin-like receptor 1 (Homo sapiens); test: Induction of chemR23 internalization in human CAL1 cells at 3 uM incubated for 30 mins at 4 degC by flow cytometric analysis; type: cell-based; summary of the method: as §1
Chemerin-like receptor 1 [8] = molecular target: T3, Chemerin-like receptor 1 (Mus musculus, UniProt P97468); test: Inhibition of chemR23 expressed in mouse BA/F3 cells assessed as reduction in chemerin-induced intracellular calcium ion concentration preincubated for 45 mins followed by chemerin addition; type: functional, cell-based
T3 sequence (P97468 whole entry): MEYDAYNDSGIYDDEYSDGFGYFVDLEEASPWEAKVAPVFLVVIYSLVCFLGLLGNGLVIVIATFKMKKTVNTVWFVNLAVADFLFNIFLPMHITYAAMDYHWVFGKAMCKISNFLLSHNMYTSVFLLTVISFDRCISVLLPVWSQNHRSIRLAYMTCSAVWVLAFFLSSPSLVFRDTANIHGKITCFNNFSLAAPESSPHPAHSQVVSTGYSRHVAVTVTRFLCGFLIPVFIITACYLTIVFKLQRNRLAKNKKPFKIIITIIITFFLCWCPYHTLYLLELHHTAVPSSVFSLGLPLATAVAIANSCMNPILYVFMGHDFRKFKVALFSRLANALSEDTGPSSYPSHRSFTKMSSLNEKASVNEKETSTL
Summary of the method: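 Ba/F3 cells stably expressing mouse ChemR23, 1 × 10⁴/well, loaded with Calcium-3 in RPMI1640, 10 mM HEPES, amaranth 0.75 mg/mL final. Compounds at final 0–10 µM for 45 min at 37 °C, then mouse chemerin (final 2 ng/mL, 1% BSA buffer); intracellular Ca²⁺ read by kinetic fluorescence.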

Sequence of C-X-C chemokine receptor type 4 (P61073 whole entry): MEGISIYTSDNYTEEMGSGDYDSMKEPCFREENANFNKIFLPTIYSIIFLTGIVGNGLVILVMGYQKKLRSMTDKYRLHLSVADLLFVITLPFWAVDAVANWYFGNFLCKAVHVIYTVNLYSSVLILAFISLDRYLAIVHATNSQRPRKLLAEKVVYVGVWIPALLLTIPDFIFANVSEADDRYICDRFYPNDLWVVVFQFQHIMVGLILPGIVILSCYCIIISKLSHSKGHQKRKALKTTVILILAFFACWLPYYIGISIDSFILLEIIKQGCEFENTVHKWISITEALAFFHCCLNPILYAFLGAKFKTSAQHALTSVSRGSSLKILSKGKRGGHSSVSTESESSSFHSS

IC50 (Chemerin-like receptor 1 [1]) | IC50 [2] | EC50 (Chemerin-like receptor 1 [3]) | Activity [4] | Activity [5] | Activity [6] | Activity [7] | IC50 (Chemerin-like receptor 1 [8]) | SMILES
3.3 µM | 9.7 µM | 5.2 µM | Active | inactive | – | – | – | CCCCN(Cc1ccc(-c2ccccc2-c2nnn[nH]2)cc1)c1nc2ccccc2o1
3.3 µM | 5.6 µM | 6.6 µM | – | – | – | – | – | CCCCCN(Cc1ccc(-c2ccccc2-c2nnn[nH]2)cc1)c1nc2ccccc2o1
7.6 µM | 9.9 µM | > 10 µM | – | – | Active | inactive | – | CCCCN(c1nc2ccccc2o1)[C@@H](C)c1ccc(-c2ccccc2-c2nnn[nH]2)cc1
2.2 µM | 3.5 µM | 8.3 µM | – | – | – | – | – | c1ccc(-c2nnn[nH]2)c(-c2ccc(CN(CC3CCCC3)c3nc4ccccc4o3)cc2)c1
> 30 µM | – | – | – | – | – | – | > 10 µM | CCCCN(c1nc2cc(N(C)C(N)=O)ccc2o1)[C@H](C)c1ccc(-c2ccccc2-c2nnn[nH]2)cc1
0.25 µM | 8.8 µM | 2.7 µM | – | – | – | – | – | CCCCN(c1nc2ccccc2o1)C(C)c1ccc(-c2ccccc2-c2nnn[nH]2)cc1 (racemic)
0.048 µM | > 10 µM | 1.3 µM | – | – | – | – | 13 µM | CCCCN(c1nc2cc(CNC(=O)NC)ccc2o1)[C@H](C)c1ccc(-c2ccccc2-c2nnn[nH]2)cc1
1 µM | > 10 µM | 3.9 µM | – | – | – | – | – | CCCCN(Cc1ccc(-c2ccccc2-c2nnn[nH]2)cc1)c1nc2cc(CC(=O)NC)ccc2o1
0.94 µM | 8.8 µM | 4.5 µM | – | – | – | – | – | CCCCN(c1nc2ccccc2o1)C(CC)c1ccc(-c2ccccc2-c2nnn[nH]2)cc1 (configuration not stated)
0.032 µM | > 10 µM | – | – | – | – | – | 0.51 µM | CCCCN(c1nc2cc(NC(=O)N(C)C)ccc2o1)[C@H](C)c1ccc(-c2ccccc2-c2nnn[nH]2)cc1
2.4 µM | > 10 µM | > 10 µM | – | – | – | – | – | CCCCN(Cc1ccc(-c2ccccc2-c2nnn[nH]2)cc1)c1nc2cc(CC(=O)OC)ccc2o1
3.3 µM | 5.5 µM | > 10 µM | – | – | – | – | – | CCCCN(Cc1ccc(-c2ccccc2-c2nnn[nH]2)cc1)c1nc2cc(Cl)c(C)cc2o1
> 10 µM | > 10 µM | > 10 µM | – | – | – | – | – | c1cncc(CN(Cc2ccc(-c3ccccc3-c3nnn[nH]3)cc2)c2nc3ccccc3o2)c1
0.44 µM | > 10 µM | 1.5 µM | – | – | – | – | 2.1 µM | CCCCN(c1nc2cc(NC(C)=O)ccc2o1)[C@H](C)c1ccc(-c2ccccc2-c2nnn[nH]2)cc1
0.038 µM | > 10 µM | 0.28 µM | – | – | – | – | 0.15 µM | CCCCN(c1nc2cc(C(=O)NC)ccc2o1)[C@H](C)c1ccc(-c2ccccc2-c2nnn[nH]2)cc1
4.3 µM | > 10 µM | > 10 µM | – | – | – | – | – | CCCCN(Cc1ccc(-c2ccccc2-c2nnn[nH]2)cc1)c1nc2cc(C(=O)OC)ccc2o1
> 10 µM | 9.6 µM | > 10 µM | – | – | – | – | – | c1ccc(CN(Cc2ccc(-c3ccccc3-c3nnn[nH]3)cc2)c2nc3ccccc3o2)cc1
0.037 µM | > 10 µM | – | – | – | – | – | 0.43 µM | CCCCN(c1nc2cc(NC(N)=O)ccc2o1)[C@H](C)c1ccc(-c2ccccc2-c2nnn[nH]2)cc1
0.034 µM | > 10 µM | – | – | – | – | – | 0.94 µM | CCCCN(c1nc2cc(NC(=O)NC)ccc2o1)[C@H](C)c1ccc(-c2ccccc2-c2nnn[nH]2)cc1
> 3 µM | > 3 µM | > 3 µM | – | – | – | – | – | CCCCN(c1nc2ccccc2o1)C(c1ccc(-c2ccccc2-c2nnn[nH]2)cc1)C1CC1 (configuration not stated)
0.12 µM | > 10 µM | 2.3 µM | – | – | – | – | > 10 µM | CCCCN(c1nc2cc(CC(=O)NC)ccc2o1)[C@H](C)c1ccc(-c2ccccc2-c2nnn[nH]2)cc1
2.5 µM | 8.6 µM | 3.9 µM | – | – | – | – | – | CCCCN(Cc1ccc(-c2ccccc2-c2nnn[nH]2)cc1)c1nc2cc(C)ccc2o1
8.4 µM | > 10 µM | > 10 µM | – | – | – | – | – | CCCCN(c1nc2ccccc2o1)C(C)(C)c1ccc(-c2ccccc2-c2nnn[nH]2)cc1
2.8 µM | > 10 µM | > 10 µM | – | – | – | – | – | c1ccc(CN(Cc2ccc(-c3ccccc3-c3nnn[nH]3)cc2)c2nc3ccccc3o2)nc1
3.4 µM | > 10 µM | > 10 µM | – | – | – | – | – | COCCN(Cc1ccc(-c2ccccc2-c2nnn[nH]2)cc1)c1nc2ccccc2o1
0.11 µM | 8.7 µM | 1.2 µM | – | – | Active | inactive | 0.15 µM | CCCCN(c1nc2ccccc2o1)[C@H](C)c1ccc(-c2ccccc2-c2nnn[nH]2)cc1
> 10 µM | > 10 µM | > 10 µM | – | – | – | – | – | c1ccc(-c2nnn[nH]2)c(-c2ccc(CN(Cc3ccncc3)c3nc4ccccc4o3)cc2)c1
2.5 µM | 3.9 µM | > 10 µM | – | – | – | – | – | CCCCN(Cc1ccc(-c2ccccc2-c2nnn[nH]2)cc1)c1nc2cc(Cl)cc(C)c2o1
1.2 µM | 2.9 µM | > 10 µM | – | – | – | – | – | CCCCN(Cc1ccc(-c2ccccc2-c2nnn[nH]2)cc1)c1nc2cc(Cl)cc(Cl)c2o1
